Test results from ChEMBL document CHEMBL1800056, “Discovery of 2-(6-{[(6-fluoroquinolin-2-yl)methyl]amino}bicyclo[3.1.0]hex-3-yl)-N-hydroxypyrimidine-5-carboxamide (CHR-3996), a class I selective orally active histone deacetylase inhibitor” (J Med Chem, 2010).
≈ marks a conversion by molar mass, not a printed value.

Experiments:
[1] = test system: HCT-116; experiment: Antiproliferative activity against human HCT116 cells after 72 hrs by WST-1 assay; format: functional
Procedure, shortened: (§1)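 Cells seeded at (1-5) × 10³/well in serum-containing medium for 24 h at 37 °C, 5% CO₂. Inhibitor added at 0.6-10000 nM for 72 h, with WST-1 pulse over the final 4 h. Formazan read at 450 nm (reference 650 nm). Expressed as % inhibition of vehicle response; GI50 is the concentration inhibiting 50% of vehicle response; n = 6 replicates.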

[2] = molecular target: Histone deacetylase; experiment: Inhibition of HDAC in human HeLa cells nuclear extract using fluor de Lys as substrate preincubated for 5 mins by fluorometric analysis; format: cell-based
[3] = Ratio of GI50 for human HCT116 cells to IC50 for HDAC in human HeLa cell nuclear extracts
Procedure, shortened: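 Cell/enzyme ratio = HCT116 GI50 divided by HDAC IC50. Enzyme: HeLa nuclear extract (10 μg protein), 5 min preincubation, then Fluor de Lys substrate 62.5 μM, 15 min at room temperature. Stopped with developer containing trichostatin A; fluorescence ex 355/em 455 nm; eight concentrations in duplicate. Cells: HCT116, 72 h exposure (0.6-10000 nM), WST-1 read at 450 nm, n = 6.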

[4] = Clearance in human liver microsomes assessed as compound remaining after 30 mins; format: ADME, Microsome; conditions: read-out: Activity
[5] = Aqueous solubility of the compound in PBS at pH 7.4; format: physicochemical
[6] = Clearance in mouse liver microsomes assessed as compound remaining after 30 mins; format: ADME, Microsome; conditions: read-out: Activity
[7] = Aqueous solubility of the compound in PBS at pH 5.5; format: physicochemical
[8] = molecular target: Cytochrome P450 3A4 (Homo sapiens, UniProt P08684); experiment: Inhibition of CYP3A4; format: ADME
[9] = molecular target: Cytochrome P450 2C19 (Homo sapiens, UniProt P33261); experiment: Inhibition of CYP2C19; format: ADME
[10] = molecular target: Cytochrome P450 2D6 (Homo sapiens, UniProt P10635); experiment: Inhibition of CYP2D6; format: ADME
[11] = AUC (0 to t) in spleen of CD1 mouse at 3 mg/kg, po; format: ADME, organism-based; set-up: dose 3 mg/kg, route oral
Procedure, shortened: (§2)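 Oral cassette PK in CD1 mice: four compounds per cassette, each at 3 mg/kg po. AUC0-t (ng h/mL) measured in plasma and spleen; spleen/plasma AUC ratio reported.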

[12] = AUC (0 to t) in plasma of CD1 mouse at 3 mg/kg, po; format: ADME, organism-based; set-up: dose 3 mg/kg, route oral; procedure, shortened: as §2
[13] = test system: Spleen; experiment: Ratio of AUC (0 to t) in spleen to plasma of CD1 mouse at 3 mg/kg, po; conditions: in vivo
[14] = test system: HepG2; experiment: Antiproliferative activity against human HepG2 cells after 72 hrs by WST-1 assay; format: functional; procedure, shortened: as §1
[15] = test system: HCT-116; experiment: Cell cycle arrest in human HCT116 cells assessed as accumulation at G2/M phase at 300 nM after 15 hrs by propidium iodide staining based flow cytometric analysis; format: functional
[16] = test system: A549; experiment: Antiproliferative activity against human A549 cells after 72 hrs by WST-1 assay; format: functional; procedure, shortened: as §1
[17] = test system: HCT-116; experiment: Cell cycle arrest in human HCT116 cells assessed as accumulation at G1 phase at 300 nM after 15 hrs by propidium iodide staining based flow cytometric analysis; format: functional
[18] = test system: HCT-116; experiment: Cell cycle arrest in human HCT116 cells assessed as accumulation at sub-G1 phase at 300 nM after 15 hrs by propidium iodide staining based flow cytometric analysis; format: functional
[19] = test system: MOLT-4; experiment: Antiproliferative activity against human MOLT4 cells after 72 hrs by WST-1 assay; format: functional; procedure, shortened: as §1
[20] = test system: MG-63; experiment: Antiproliferative activity against human MG63 cells after 72 hrs by WST-1 assay; format: functional; procedure, shortened: as §1
[21] = test system: U-937; experiment: Antiproliferative activity against human U937 cells after 72 hrs by WST-1 assay; format: functional; procedure, shortened: as §1
[22] = test system: A2780; experiment: Antiproliferative activity against human A2780 cells after 72 hrs by WST-1 assay; format: functional; procedure, shortened: as §1
[23] = test system: COR-L23; experiment: Antiproliferative activity against human COR-L23 cells after 72 hrs by WST-1 assay; format: functional; procedure, shortened: as §1
[24] = test system: HCT-116; experiment: Cell cycle arrest in human HCT116 cells assessed as accumulation at S phase at 300 nM after 15 hrs by propidium iodide staining based flow cytometric analysis; format: functional
[25] = test system: LoVo; experiment: Antiproliferative activity against human LoVo cells after 72 hrs by WST-1 assay; format: functional; procedure, shortened: as §1
[26] = Antiproliferative activity against human […] cells after 72 hrs by WST-1 assay; format: functional; procedure, shortened: as §1
[27] = test system: COR-L23; experiment: Antiproliferative activity against doxorubicin-resistant human COR-L23 cells after 72 hrs by WST-1 assay; format: functional; procedure, shortened: as §1
[28] = test system: MIA PaCa-2; experiment: Antiproliferative activity against human MIAPaCa2 cells after 72 hrs by WST-1 assay; format: functional; procedure, shortened: as §1

Cytochrome P450 3A4, sequence (P08684 whole entry): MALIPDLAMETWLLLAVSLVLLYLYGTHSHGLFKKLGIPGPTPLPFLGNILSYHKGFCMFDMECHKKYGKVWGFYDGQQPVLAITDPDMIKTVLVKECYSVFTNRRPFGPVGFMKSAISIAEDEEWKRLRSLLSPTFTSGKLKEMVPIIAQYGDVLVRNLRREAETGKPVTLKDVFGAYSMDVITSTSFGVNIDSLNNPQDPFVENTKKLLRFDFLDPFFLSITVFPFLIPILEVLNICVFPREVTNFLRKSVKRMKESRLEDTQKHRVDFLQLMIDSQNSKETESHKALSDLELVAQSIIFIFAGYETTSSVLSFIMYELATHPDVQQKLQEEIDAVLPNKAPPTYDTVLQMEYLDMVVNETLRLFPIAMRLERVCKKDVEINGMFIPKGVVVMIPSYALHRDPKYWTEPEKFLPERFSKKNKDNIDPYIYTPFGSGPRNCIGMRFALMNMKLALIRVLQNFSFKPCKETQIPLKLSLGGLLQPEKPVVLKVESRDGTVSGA
Cytochrome P450 2D6, sequence (P10635 whole entry): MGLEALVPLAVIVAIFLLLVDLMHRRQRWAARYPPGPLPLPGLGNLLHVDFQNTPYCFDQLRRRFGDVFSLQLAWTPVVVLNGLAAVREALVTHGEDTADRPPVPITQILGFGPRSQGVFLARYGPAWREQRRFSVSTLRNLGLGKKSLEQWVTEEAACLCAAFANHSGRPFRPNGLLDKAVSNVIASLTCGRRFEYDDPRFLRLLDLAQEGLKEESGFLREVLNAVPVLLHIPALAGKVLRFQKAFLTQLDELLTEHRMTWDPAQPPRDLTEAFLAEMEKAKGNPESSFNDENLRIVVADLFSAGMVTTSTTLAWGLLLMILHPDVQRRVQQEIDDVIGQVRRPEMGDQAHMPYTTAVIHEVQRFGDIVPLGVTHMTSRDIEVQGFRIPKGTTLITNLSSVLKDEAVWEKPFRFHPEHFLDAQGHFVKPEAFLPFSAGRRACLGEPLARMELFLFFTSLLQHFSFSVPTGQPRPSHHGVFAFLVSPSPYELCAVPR
Cytochrome P450 2C19, sequence (P33261 whole entry): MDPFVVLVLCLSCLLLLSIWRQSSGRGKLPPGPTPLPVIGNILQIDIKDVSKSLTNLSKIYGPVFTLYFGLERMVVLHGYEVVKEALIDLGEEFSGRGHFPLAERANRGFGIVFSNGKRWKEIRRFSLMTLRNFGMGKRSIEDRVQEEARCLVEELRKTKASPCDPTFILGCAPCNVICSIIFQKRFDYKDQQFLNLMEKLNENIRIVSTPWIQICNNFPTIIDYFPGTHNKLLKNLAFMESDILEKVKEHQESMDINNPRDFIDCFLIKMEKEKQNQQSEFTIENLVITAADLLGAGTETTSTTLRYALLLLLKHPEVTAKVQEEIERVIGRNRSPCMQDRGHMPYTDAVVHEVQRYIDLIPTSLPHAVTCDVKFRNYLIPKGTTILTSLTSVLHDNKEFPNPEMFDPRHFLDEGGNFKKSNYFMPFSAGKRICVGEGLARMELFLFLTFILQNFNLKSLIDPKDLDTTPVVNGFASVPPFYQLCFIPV

| SMILES | GI50 ([1]; Homo sapiens, HCT-116, 72 h) [µM] | IC50 [2] [µM] | Ratio [3] | also measured |
| --- | --- | --- | --- | --- |
| O=C(NO)c1cnc(N2C[C@@H]3[C@H](C2)[C@H]3NCC2CCCCC2)nc1 | 0.16 | 0.044 | 4 |  |
| O=C(NO)c1cnc(N2C[C@@H]3[C@H](C2)[C@H]3NS(=O)(=O)c2ccc3ccccc3c2)nc1 | 0.44 | 0.0065 | 73 | remaining at 0.5 h [4]: 43%; solubility [5]: 0.034 mg/mL (≈ 79.9 µM); remaining at 0.5 h [6]: 66%; solubility [7]: 0.074 mg/mL (≈ 174 µM); IC50 [8]: 10 µM; IC50 [9]: 10 µM; IC50 [10]: 10 µM |
| O=C(NO)c1cnc(N2C[C@@H]3[C@H](C2)[C@H]3NCc2ccc(Oc3ccccc3)cc2)nc1 | 0.12 | 0.016 | 7.5 | AUC(0-t) [11]: 0.219 µg·h/mL; AUC(0-t) [12]: 0.052 µg·h/mL; Ratio [13]: 4.2 |
| O=C(NO)c1cnc(N2C[C@@H]3[C@H](C2)[C@H]3NC(=O)c2ccc3ccccc3c2)nc1 | 0.41 | 0.013 | 32 |  |
| O=C(CCCCCCC(=O)Nc1ccccc1)NO [VORINOSTAT] |  |  |  | GI50 [14]: 4.6 µM; Activity [15]: 32%; GI50 [16]: 5.7 µM; Activity [17]: 35%; Activity [18]: 19%; GI50 [19]: 0.67 µM; GI50 [1]: 0.74 µM; GI50 [20]: > 10 µM; GI50 [21]: 0.45 µM; GI50 [22]: 3.15 µM; GI50 [23]: 1.1 µM; Activity [24]: 14%; GI50 [25]: 1.7 µM; GI50 [26]: 2.1 µM; GI50 [27]: 3.3 µM; GI50 [28]: 3.5 µM |
| O=C(NO)c1cnc(N2C[C@@H]3[C@H](C2)[C@H]3NC(=O)c2cccs2)nc1 | 3.6 | 0.04 | 90 |  |
| O=C(NO)c1cnc(N2C[C@@H]3[C@H](C2)[C@H]3NCc2ccc(-c3ccccc3)cc2)nc1 | 0.056 | 0.014 | 4 |  |
| O=C(NO)c1cnc(N2CC3C(CNCc4ccc5ccccc5c4)C3C2)nc1 (centres undefined) | 0.37 | 0.032 | 12 |  |
| O=C(NO)c1cnc(N2C[C@@H]3[C@H](C2)[C@H]3NS(=O)(=O)c2cccs2)nc1 | > 10 | 0.027 | >370 |  |
| CN([C@H]1[C@@H]2CN(c3ncc(C(=O)NO)cn3)C[C@@H]21)S(=O)(=O)c1ccc2ccccc2c1 | 1 | 0.023 | 44 |  |
| O=C(NO)c1cnc(N2C[C@@H]3[C@H](C2)[C@H]3NC(=O)c2ccccc2)nc1 | 5.1 | 0.057 | 89 |  |

Continued, in another order:

| GI50 ([1]; Homo sapiens, HCT-116, 72 h) [µM] | IC50 [2] [µM] | SMILES | Ratio [3] | also measured |
| --- | --- | --- | --- | --- |
| 0.28 | 0.034 | O=C(NO)c1cnc(N2C[C@@H]3[C@H](C2)[C@H]3NCCc2ccccc2)nc1 | 8 |  |
| 0.25 | 0.014 | O=C(NO)c1cnc(N2C[C@@H]3[C@H](C2)[C@H]3NCc2ccc(Br)cc2)nc1 | 18 |  |
| 0.38 | 0.027 | O=C(NO)c1cnc(N2C[C@@H]3[C@H](C2)[C@H]3NCc2ccc(F)cc2)nc1 | 14 |  |
| 0.19 | 0.02 | COc1ccc(CN[C@H]2[C@@H]3CN(c4ncc(C(=O)NO)cn4)C[C@@H]32)cc1 | 9.5 |  |
| 0.16 | 0.0124 | O=C(NO)c1cnc(N2C[C@@H]3[C@H](C2)[C@H]3NCc2ccc3ccccc3c2)nc1 | 13 | remaining at 0.5 h [4]: 40%; AUC(0-t) [11]: 0.145 µg·h/mL; solubility [5]: 0.012 mg/mL (≈ 32 µM); remaining at 0.5 h [6]: 100%; solubility [7]: 0.208 mg/mL (≈ 554 µM); IC50 [8]: > 50 µM; AUC(0-t) [12]: 0.05 µg·h/mL; IC50 [9]: > 50 µM; Ratio [13]: 2.9; IC50 [10]: > 50 µM |
| 0.2 | 0.016 | O=C(NO)c1cnc(N2C[C@@H]3[C@H](C2)[C@H]3NCc2cc(C(F)(F)F)cc(C(F)(F)F)c2)nc1 | 12.5 |  |
| 0.12 | 0.01 | O=C(NO)c1cnc(N2C[C@@H]3[C@H](C2)[C@H]3NCc2ccccc2)nc1 | 12 |  |
| 0.41 | 0.022 | CCCCc1ccc(CN[C@H]2[C@@H]3CN(c4ncc(C(=O)NO)cn4)C[C@@H]32)cc1 | 18 |  |
| 0.12 | 0.015 | O=C(NO)c1cnc(N2C[C@@H]3[C@H](C2)[C@H]3NCc2ccc(OC(F)(F)F)cc2)nc1 | 8 | AUC(0-t) [11]: 0.251 µg·h/mL; AUC(0-t) [12]: 0.083 µg·h/mL; Ratio [13]: 3 |
|  | 0.009 | O=C(NO)c1cnc(N2C[C@@H]3[C@H](C2)[C@H]3NCc2ccc3ccccc3n2)nc1 |  | AUC(0-t) [11]: 0.294 µg·h/mL; AUC(0-t) [12]: 0.042 µg·h/mL; Ratio [13]: 7 |
| 0.27 | 0.03 | N#Cc1ccc(CN[C@H]2[C@@H]3CN(c4ncc(C(=O)NO)cn4)C[C@@H]32)cc1 | 9 |  |
| 0.7 | 0.034 | O=C(NO)c1cnc(N2C[C@@H]3[C@H](C2)[C@H]3NCc2ccc(C(F)(F)F)cc2)nc1 | 21 |  |
| 0.2 | 0.016 | O=C(NO)c1cnc(N2C[C@@H]3[C@H](C2)[C@H]3NCc2cc(F)cc(F)c2)nc1 | 13 |  |
